From ChEMBL document CHEMBL1139658, “Synthesis and screening of bicyclic carbohydrate-based compounds: a novel type of antivirals” (Bioorg Med Chem Lett, 2006) come the findings set out here.

In brackets after ≈: the same amount, converted by molar mass. A value given as a limit tells only on which side of the number the result lay.

Experiment [1] deals with Cytomegalovirus. The experiment is described as follows: Antiviral activity against Cytomegalovirus AD-169 in human embryonic lung cells. The class given is functional, organism-based. Conditions: Human betaherpesvirus 5, AD-169, lung. In a few lines:
(§1)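 HEL cell monolayers infected at 20 PFU per well, adsorbed 2 h at 37 °C. Medium with serial compound dilutions then added. Giemsa stain on day 7 and plaques counted under the microscope. IC50 is the concentration giving 50% inhibition of virus-induced plaque formation. Minimum cytotoxic concentration scored on day 7 as the lowest concentration causing visible change to the confluent cells.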

In experiment [2] the test system is Cytomegalovirus. The experiment is described as follows: Antiviral activity against Cytomegalovirus Davies in human embryonic lung cells. Conditions: Human betaherpesvirus 5, Davies. Format: functional, organism-based. In outline: as §1
A further experiment concerns HEL. The experiment is described as follows: Cytotoxicity against human embryonic lung cells. Format: functional. In a few lines:
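Two HEL cell toxicity read-outs. Cell growth (CC50): growing HEL cells in 96-well plates were given serial compound concentrations for 3 days, then trypsinized and counted with a Coulter counter; CC50 is the concentration cutting cell growth by 50%. Morphology (MCC): on confluent monolayers during the antiviral assay, this is the lowest concentration with microscopically visible toxicity at day 7.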

One may read the IC50 as the concentration needed to halve the response being measured. Low values mean greater potency, high ones weaker potency. For orientation: CC50 means the concentration giving 50% cytotoxicity.

In the experiment on Cytomegalovirus [1], `C=CCO[C@@H]1[C@@H](OCC=C)[C@H](Cc2ccccc2)O[C@@H]2CO[C@@H](c3ccccc3)O[C@@H]12` had an IC50 of 1.2 µg/mL (≈ 2.84 µM). In the experiment with Cytomegalovirus [2], half-maximal inhibition (IC50) was put at 1 µg/mL (≈ 2.37 µM). Besides, in the experiment on HEL, the CC50 was above 50 µg/mL and the MCC is 20 µg/mL.
For `CO[C@@H]1[C@@H](OC)[C@H](c2ccccc2)O[C@@H]2CO[C@@H](C3CCCCC3)O[C@@H]12` the same measures were 3.2 µg/mL (≈ 8.83 µM), 3.5 µg/mL (≈ 9.66 µM), 28 µg/mL (≈ 77.2 µM) and 20 µg/mL.
In the case of `C#CCO[C@@H]1[C@@H](OCC#C)[C@H](Cc2ccccc2)O[C@@H]2CO[C@@H](c3ccccc3)O[C@@H]12`, the IC50 with Cytomegalovirus [1] and with Cytomegalovirus [2] was 0.5 µg/mL (≈ 1.19 µM) each time. Also, the MCC in the experiment on HEL was found to be 40 µg/mL.
With `CO[C@H]1[C@@H]2O[C@H](c3ccccc3)OC[C@H]2O[C@@H](c2ccccc2)[C@H]1OC`, the IC50 in the experiment with Cytomegalovirus [1] and with Cytomegalovirus [2] was above 50 µg/mL each time. This molecule yielded an MCC in the experiment with HEL of 400 µg/mL.
As to `CO[C@@H]1[C@@H](OC)[C@H](c2ccccc2)O[C@@H]2CO[C@@H](c3ccc(-c4ccccc4)cc3)O[C@@H]12`, the 50% inhibitory concentration (IC50) with Cytomegalovirus [1] was 0.8 µg/mL (≈ 1.85 µM). In the experiment with Cytomegalovirus [2], the IC50 came out at 0.6 µg/mL (≈ 1.39 µM). Also, in the experiment on HEL, the CC50 was above 50 µg/mL and the MCC is at least 16 µg/mL.
For `O=[N+]([O-])c1ccc([C@@H]2OC[C@H]3O[C@@H](c4ccccc4)[C@H](O)[C@@H](O)[C@@H]3O2)cc1` the same measures were 10 µg/mL (≈ 26.8 µM), 9.3 µg/mL (≈ 24.9 µM), above 50 µg/mL and 50 µg/mL.
The like results for `CO[C@@H]1[C@@H](OC)[C@H](c2ccccc2)O[C@@H]2CO[C@@H](c3ccc(Cl)cc3)O[C@@H]12` were, in that order, 5 µg/mL (≈ 12.8 µM), 4 µg/mL (≈ 10.2 µM), above 50 µg/mL and at least 100 µg/mL.
The like results for `CCCCCO[C@@H]1[C@@H](OCCCCC)[C@H](c2ccccc2)O[C@@H]2CO[C@@H](c3ccccc3)O[C@@H]12` were, in that order, above 3.2 µg/mL, 2.4 µg/mL (≈ 5.12 µM), 182 µg/mL (≈ 388 µM) and 16 µg/mL.
On to `CO[C@@H]1[C@@H](OC)[C@H](c2ccccc2)O[C@@H]2CO[C@@H](c3cccc(Cl)c3)O[C@@H]12`, for which the IC50 in the experiment with Cytomegalovirus [1] amounted to 5 µg/mL (≈ 12.8 µM); in the experiment with Cytomegalovirus [2], 3.2 µg/mL (≈ 8.19 µM). For the same molecule, in the experiment on HEL, the MCC is at least 40 µg/mL.
Consider `CO[C@@H]1[C@@H](OC)[C@H](Cc2ccccc2)O[C@@H]2CO[C@@H](c3ccccc3)O[C@@H]12`, for which the IC50 in the experiment with Cytomegalovirus [1] worked out at 20 µg/mL (≈ 54 µM). Also, in the experiment on Cytomegalovirus [2], the IC50 turned out to be 5 µg/mL (≈ 13.5 µM). In the experiment on HEL, this molecule displayed a CC50 above 50 µg/mL and an MCC of 20 µg/mL.
Regarding `O[C@@H]1[C@@H](O)[C@H](c2ccccc2)O[C@@H]2CO[C@@H](c3ccc(Cl)cc3)O[C@@H]12`, the IC50 with Cytomegalovirus [1] is 14 µg/mL (≈ 38.6 µM). Also, the IC50 with Cytomegalovirus [2] was 10 µg/mL (≈ 27.6 µM). Also, in the experiment on HEL, the CC50 is above 50 µg/mL and the MCC is at least 100 µg/mL.
For `CO[C@@H]1[C@@H](OC)[C@H](c2ccccc2)O[C@@H]2CO[C@@H](c3ccc4ccccc4c3)O[C@@H]12` the same measures were 0.47 µg/mL (≈ 1.16 µM), 0.8 µg/mL (≈ 1.97 µM), above 50 µg/mL and at least 16 µg/mL.
For the molecule `C=CC[C@@H]1O[C@@H]2CO[C@@H](c3ccccc3)O[C@H]2[C@H](OC)[C@H]1OC`, the IC50 in the experiment with Cytomegalovirus [1] and in the experiment on Cytomegalovirus [2] was above 50 µg/mL in each case.
In the experiment on Cytomegalovirus [1], `O[C@@H]1[C@@H](O)[C@H](c2ccccc2)O[C@@H]2CO[C@@H](c3ccc(C(F)(F)F)cc3)O[C@@H]12` returned an IC50 of 1.6 µg/mL (≈ 4.04 µM). The molecule also registered an IC50 in the experiment on Cytomegalovirus [2] of 1.6 µg/mL (≈ 4.04 µM). Besides, in the experiment with HEL, the midpoint of cytotoxicity, the CC50, lay at 35 µg/mL (≈ 88.3 µM) and the MCC is 400 µg/mL.
Regarding `CCO[C@@H]1[C@@H](OCC)[C@H](Cc2ccccc2)O[C@@H]2CO[C@@H](c3ccccc3)O[C@@H]12`, the IC50 in the experiment on Cytomegalovirus [1] is 2.6 µg/mL (≈ 6.52 µM). For the same molecule, the half-inhibitory concentration (IC50) with Cytomegalovirus [2] turned out to be 3 µg/mL (≈ 7.53 µM). Besides, in the experiment with HEL, the CC50 is above 50 µg/mL and the MCC is above 120 µg/mL.
In the case of `CO[C@H]1[C@H]2O[C@H](c3ccccc3)OC[C@H]2O[C@@H](c2ccccc2)[C@@H]1OC`, the IC50 with Cytomegalovirus [1] and with Cytomegalovirus [2] was above 50 µg/mL each time. In the experiment with HEL, this molecule gave an MCC above 400 µg/mL.
As for `C#CCO[C@@H]1[C@@H](OCC#C)[C@H](c2ccccc2)O[C@@H]2CO[C@@H](c3ccccc3)O[C@@H]12`, the values for the IC50 in the experiment with Cytomegalovirus [1] and with Cytomegalovirus [2] were 5 µg/mL (≈ 12.4 µM) and 3 µg/mL (≈ 7.42 µM), respectively. This molecule also yielded an MCC in the experiment with HEL of 40 µg/mL.
`CO[C@@H]1[C@@H](OC)[C@H](c2ccccc2)O[C@@H]2CO[C@@H](c3ccccc3)O[C@@H]12`: the figures for the IC50 with Cytomegalovirus [1] and in the experiment on Cytomegalovirus [2] were 2 µg/mL (≈ 5.61 µM) and 2.4 µg/mL (≈ 6.73 µM), respectively.
In the case of `CC(C)CO[C@@H]1[C@@H](OCC(C)C)[C@@H](c2ccccc2)O[C@@H]2CO[C@@H](c3ccccc3)O[C@@H]12`, the IC50 in the experiment with Cytomegalovirus [1] turned out to be 2.6 µg/mL (≈ 5.9 µM); in the experiment on Cytomegalovirus [2], 3.2 µg/mL (≈ 7.26 µM). The same molecule came in with an MCC in the experiment with HEL of 40 µg/mL.
For `CO[C@@H]1[C@@H](OC)[C@H](c2ccccc2)O[C@@H]2CO[C@@H](c3ccc(C(F)(F)F)cc3)O[C@@H]12`, the values for the IC50 in the experiment with Cytomegalovirus [1] and in the experiment on Cytomegalovirus [2] were 1.5 µg/mL (≈ 3.53 µM) and 3.1 µg/mL (≈ 7.3 µM), respectively. The same molecule showed a 50% cytotoxic concentration (CC50) with HEL above 50 µg/mL. Also, the MCC in the experiment with HEL was at least 16 µg/mL.
For `O[C@@H]1[C@@H](O)[C@H](c2ccccc2)O[C@@H]2CO[C@@H](c3ccc4ccccc4c3)O[C@@H]12` the same measures were 1.3 µg/mL (≈ 3.44 µM), 1.8 µg/mL (≈ 4.76 µM), 21 µg/mL (≈ 55.5 µM) and at least 400 µg/mL.
